Laboratory results as given in PMC12529337 (RSC Medicinal Chemistry, 2025).
Where two headings read alike, the source gives them in different places.

Experiments:
[1] = system: MDA-MB-231 cells; assay: MTT assay, anticancer activity, MDA-MB-231; type: cell-based, human; conditions: for IC50: read-out: IC50 MDA-MB-231
[2] = system: MCF-7 cells; assay: MTT assay, anticancer activity, MCF-7; type: cell-based, human; conditions: read-out: IC50 MCF-7
[3] = system: MCF-10A cells; assay: MTT assay, normal counterpart MCF-10A; type: cell-based, human; conditions: read-out: IC50 MCF-10A, 72 h
[4] = system: NO production in murine macrophages RAW 264.7; assay: NO production; type: cell-based; conditions: 24 h, LPS 1 μg/mL
Method in brief: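 Plated RAW 264.7 cells were treated after 24 h with test compound (5 or 10 μM, in DMSO) plus LPS 1 μg mL−1 in 1% FBS medium for 24 h. Indomethacin (5, 10, 50 μM) was the positive control. Medium was mixed 1:1 with Griess reagent for 30 min at RT and A540 was read. Results are % NO vs LPS-only, three experiments in triplicate.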

[5] = system: murine macrophages RAW 264.7; assay: MTT test, cytotoxicity on RAW 264.7 macrophages; type: cell-based; conditions: for cytotoxicity toward RAW 264.7: 10 μM, 24 h
Method in brief: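 RAW 264.7 cells were kept in high-glucose DMEM with 10% FBS at 37 °C and 5% CO2. Cells were seeded in 48-well plates and exposed for 24 h to varying test compound concentrations (in DMSO). Viability was measured by MTT and expressed as % of control. Three independent experiments were run in triplicate.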

[6] = system: ROS production in murine macrophages RAW 264.7; assay: ROS production; type: cell-based; conditions: LPS; for antioxidant activity (ROS production): lower dosage (5 μM); for ROS reduction: concentration not stated in text (5 or 10 μM)
Method in brief: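 RAW 264.7 cells received the same treatment as in the Griess assay: LPS 1 μg mL−1 plus test compound at 5 or 10 μM, 24 h, 1% FBS. NAC (5 × 103, 10 × 103, 20 × 103 μM) was the positive control. After PBS washing, H2DCFDA 25 μM was added for 40 min at 37 °C. Fluorescence was read at λex 485/λem 535. Results are % ROS from mean fluorescence of co-treated vs LPS-alone wells, three experiments in triplicate.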

[7] = target: T1, human topoisomerase I (hTopoI) (Homo sapiens, UniProt P11387); assay: Human topoisomerase I relaxation assay; type: biochemical; conditions: for inhibition of hTopoI relaxation of supercoiled DNA: pHOT1, 1 h 37 °C, gel
T1 sequence (P11387 1-765): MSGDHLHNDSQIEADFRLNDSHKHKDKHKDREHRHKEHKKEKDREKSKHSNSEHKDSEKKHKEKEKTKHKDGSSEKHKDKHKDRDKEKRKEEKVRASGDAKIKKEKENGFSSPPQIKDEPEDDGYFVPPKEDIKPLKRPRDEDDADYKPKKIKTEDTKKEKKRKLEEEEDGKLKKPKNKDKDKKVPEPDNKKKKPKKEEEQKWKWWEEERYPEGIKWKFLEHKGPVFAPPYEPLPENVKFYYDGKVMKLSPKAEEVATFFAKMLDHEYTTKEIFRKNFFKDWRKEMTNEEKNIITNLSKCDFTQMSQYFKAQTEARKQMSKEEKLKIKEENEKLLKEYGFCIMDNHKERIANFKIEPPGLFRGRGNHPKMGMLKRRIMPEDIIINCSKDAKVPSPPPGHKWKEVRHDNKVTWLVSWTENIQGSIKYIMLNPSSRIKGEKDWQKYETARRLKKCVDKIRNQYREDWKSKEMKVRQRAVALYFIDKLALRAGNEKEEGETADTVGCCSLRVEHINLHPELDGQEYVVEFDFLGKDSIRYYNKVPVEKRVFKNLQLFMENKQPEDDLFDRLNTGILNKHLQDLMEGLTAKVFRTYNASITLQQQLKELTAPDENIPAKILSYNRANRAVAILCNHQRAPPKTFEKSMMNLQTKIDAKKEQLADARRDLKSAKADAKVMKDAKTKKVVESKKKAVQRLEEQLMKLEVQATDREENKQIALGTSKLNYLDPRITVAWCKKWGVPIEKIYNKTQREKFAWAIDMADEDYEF
Method in brief: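 Recombinant human topoisomerase I (2 units) with 0.25 μg supercoiled pHOT1 plasmid as substrate. Test compound (in DMSO) at 0.001, 0.01, 0.1 and 1 μM; DMSO vehicle control. Incubated 1 h at 37 °C. Run on a 1% agarose gel in 1× TAE without ethidium bromide, then post-stained with EB ([…], 30 min), washed and viewed under UV.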

[8] = system: MDA-MB-231 cells; assay: TUNEL assay, nuclear DNA damage; type: cell-based, human; conditions: 1 μM, 24 h
Method in brief: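 MDA-MB-231 cells (DMEM/F12, 5% FBS) were grown on coverslips and treated for 24 h with 1 μM test compound in DMSO or with vehicle. Cells were PBS-washed, methanol-fixed (−20 °C, 15 min) and incubated with the one-step TUNEL (FITC) enzyme for 35 min at 37 °C in the dark. DAPI counterstain was 0.2 mg mL−1 for 10 min at RT. Imaging used fluorescence microscopy at 20× (490/515 nm; DAPI 350/460 nm), three independent experiments.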

[9] = system: iNOS expression in murine macrophages RAW 264.7; assay: iNOS expression by immunofluorescence in RAW 264.7; type: cell-based; conditions: 5 μM, co-treated with LPS 1 μg/mL, 24 h
Method in brief: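 On coverslips, RAW 264.7 cells received LPS 1 μg mL−1 with test compound (5 μM) or indomethacin (50 μM) in 1% FBS medium for 24 h. Cells were methanol-fixed (−20 °C, 15 min) and incubated overnight at 4 °C with anti-iNOS (1:100, 2% BSA), then Alexa Fluor 568 goat anti-mouse (1:500). DAPI 0.2 μg mL−1 was applied. Images taken at 40× were used for semi-quantitative fluorescence measurement, two independent experiments.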

[10] = MTT, mean ± SD, normal mammary epithelial cells

(S)-3-Methyl-1-(1-phenylethyl)-1H-imidazol-3-ium silver(I) iodide [(S)-AgL1]
IC50 MDA-MB-231 ([1]; MTT, 72 h, mean ± SD): totally inactive
IC50 ([1]; MTT, 72 h, mean ± SD): > 100 µM
IC50 ([2]; MTT, 72 h, mean ± SD): 7.5 ± 0.8 µM
IC50 [3, 10]: 77.1 ± 6.8 µM

C[C@H](c1ccccc1)n1cc[n+](C)c1 [(R)-P1, (R)-3-Methyl-1-(1-phenylethyl)-1H-imidazol-3-ium iodide]
IC50 ([1]; Homo sapiens, MDA-MB-231, 72 h): 71 ± 6.8 µM
IC50 ([2]; Homo sapiens, MCF7, 72 h): 34 ± 2.4 µM
IC50 ([3]; Homo sapiens, MCF-10A): 40.3 ± 3.6 µM

COc1ccc2c(c1)c(CC(=O)O)c(C)n2C(=O)c1ccc(Cl)cc1 [Ind, indomethacin, reference compound]
reduction of NO production ([4]; 50 μM): about 26%

C[C@H](c1ccccc1)n1cc[n+]([C@H](C)c2ccccc2)c1.[Cl][Au] [(R)-AuL2, 1,3-Bis((R)-1′-phenylethyl)imidazolium gold(I) chloride]
IC50 ([1]; MTT, 72 h, mean ± SD): 6.9 ± 0.3 µM
IC50 ([2]; MTT, 72 h, mean ± SD): 7 ± 0.6 µM
IC50 [3, 10]: 7.1 ± 0.5 µM
cytotoxicity toward RAW 264.7 [5]: cytotoxic
reduction of NO production ([4]; 5 μM): about 18%
antioxidant activity (ROS production) [6]: did not exert any antioxidant activity

C[C@H](c1ccccc1)n1cc[n+]([C@H](C)c2ccccc2)c1.[Cl][Ag] [(R)-AgL2, 1,3-Bis((R)-1′-phenylethyl)imidazolium silver(I) chloride]
IC50 ([1]; MTT, 72 h, mean ± SD): 17.6 ± 1.7 µM
IC50 ([2]; MTT, 72 h, mean ± SD): 9.7 ± 0.8 µM
IC50 [3, 10]: 24.8 ± 1.7 µM
ROS reduction [6]: ~12%

(S)-3-Methyl-1-(1-phenylethyl)-1H-imidazol-3-ium gold(I) chloride [(S)-AuL1]
IC50 ([1]; MTT, 72 h, mean ± SD): 0.5 ± 0.1 µM
IC50 ([2]; MTT, 72 h, mean ± SD): 1.7 ± 0.1 µM
IC50 [3, 10]: 11.5 ± 0.5 µM
inhibition of hTopoI relaxation of supercoiled DNA ([7]; 0.001 μM): no inhibition
inhibition of hTopoI relaxation of supercoiled DNA ([7]; 0.01 μM): partially
inhibition of hTopoI relaxation of supercoiled DNA ([7]; 0.1 μM): partially
inhibition of hTopoI relaxation of supercoiled DNA ([7]; 1 μM): totally inhibited
nuclear DNA damage (TUNEL green fluorescence) [8]: marked genomic DNA damage
reduction of NO production ([4]; 5 μM): about 33%
reduction of NO production ([4]; 10 μM): ~57%
intracellular iNOS expression vs LPS-treated cells [9]: net diminution
reduction of ROS production ([6]; 10 μM): ~32%

C[C@@H](c1ccccc1)n1cc[n+]([C@@H](C)c2ccccc2)c1.[Cl][Au] [(S)-AuL2, 1,3-Bis((S)-1′-phenylethyl)imidazolium gold(I) chloride]
IC50 ([1]; MTT, 72 h, mean ± SD): 2.3 ± 0.1 µM
IC50 ([2]; MTT, 72 h, mean ± SD): 1.8 ± 0.1 µM
IC50 [3, 10]: 5.3 ± 0.2 µM
cytotoxicity toward RAW 264.7 [5]: cytotoxic
intracellular iNOS expression vs LPS-treated cells [9]: net diminution
antioxidant activity (ROS production) [6]: did not exert any antioxidant activity

C[C@@H](c1ccccc1)n1cc[n+]([C@@H](C)c2ccccc2)c1.[Cl][Ag] [(S)-AgL2, 1,3-Bis((S)-1′-phenylethyl)imidazolium silver(I) chloride]
IC50 ([1]; MTT, 72 h, mean ± SD): 14.3 ± 1.2 µM
IC50 ([2]; MTT, 72 h, mean ± SD): 4.2 ± 0.3 µM
IC50 [3, 10]: 24 ± 1.1 µM
ROS reduction [6]: about 15%

CC(=O)N[C@@H](CS)C(=O)O [NAC, N-acetyl-cysteine, reference compound]
residual viability vs LPS-treated cells ([5]; 5 × 10^3, 10 × 10^3 and 20 × 10^3 μM, data not shown): about 98.7%
reduction in ROS levels ([6]; 10 × 10^3 μM): about 25%
reduction in ROS levels ([6]; 20 × 10^3 μM): ~40%

C[C@H](c1ccccc1)n1cc[n+]([C@H](C)c2ccccc2)c1 [(R)-P2, 1,3-Bis((R)-1′-phenylethyl)imidazolium chloride]
IC50 ([1]; Homo sapiens, MDA-MB-231, 72 h): > 100 µM
IC50 ([2]; Homo sapiens, MCF7, 72 h): 58 ± 4.3 µM
IC50 ([3]; Homo sapiens, MCF-10A): 28.2 ± 1.9 µM

C[C@H](c1ccccc1)n1cc[n+](C)c1.[Cl][Au] [(R)-AuL1, (R)-3-Methyl-1-(1-phenylethyl)-1H-imidazol-3-ium gold(I) chloride]
IC50 ([1]; MTT, 72 h, mean ± SD): 5.8 ± 0.5 µM
IC50 ([2]; MTT, 72 h, mean ± SD): 6.8 ± 0.4 µM
IC50 [3, 10]: 2.1 ± 0.1 µM
inhibition of hTopoI relaxation of supercoiled DNA ([7]; 0.001 μM): partially
inhibition of hTopoI relaxation of supercoiled DNA ([7]; 0.01 μM): totally block
inhibition of hTopoI relaxation of supercoiled DNA ([7]; 0.1 μM): preserved
inhibition of hTopoI relaxation of supercoiled DNA ([7]; 1 μM): preserved
hTopoI inhibiting concentration, times lower than that of (S)-AuL1 ([7]; total inhibition 0.01 vs 1 μM): 100 times
cytotoxicity toward RAW 264.7 [5]: cytotoxic
reduction of NO production ([4]; 5 μM): about 18%

C[C@@H](c1ccccc1)n1cc[n+]([C@@H](C)c2ccccc2)c1 [(S)-P2, 1,3-Bis((S)-1′-phenylethyl)imidazolium chloride]
IC50 ([1]; Homo sapiens, MDA-MB-231, 72 h): 10.8 ± 1.1 µM
IC50 ([2]; Homo sapiens, MCF7, 72 h): 16.3 ± 1.3 µM
IC50 ([3]; Homo sapiens, MCF-10A): 28.8 ± 1.9 µM

C[C@H](c1ccccc1)n1cc[n+](C)c1.[Ag][I] [(R)-AgL1, (R)-3-Methyl-1-(1-phenylethyl)-1H-imidazol-3-ium silver(I) iodide]
IC50 ([1]; MTT, 72 h, mean ± SD): 20.6 ± 1.4 µM
IC50 ([2]; MTT, 72 h, mean ± SD): 11.2 ± 0.6 µM
IC50 [3, 10]: 72.8 ± 5.8 µM

N.N.[Cl][Pt][Cl] [Cisplatin, cisplatin, reference compound]
IC50 ([1]; MTT, 72 h, mean ± SD): 29.5 ± 0.9 µM
IC50 ([2]; MTT, 72 h, mean ± SD): 37.3 ± 1.2 µM
IC50 [3, 10]: 79.4 ± 1.6 µM

C[C@@H](c1ccccc1)n1cc[n+](C)c1 [(S)-P1, (S)-3-Methyl-1-(1-phenylethyl)-1H-imidazol-3-ium iodide]
IC50 ([1]; Homo sapiens, MDA-MB-231, 72 h): 87 ± 7.6 µM
IC50 ([2]; Homo sapiens, MCF7, 72 h): > 100 µM
IC50 ([3]; Homo sapiens, MCF-10A): > 100 µM
